Molecules are shown by their SMILES. pIC50, pKi: −log10 of the molar value. Active and inactive are the calls of the source. No cut-off for these calls is given here.

The species named for test [1] is Rattus norvegicus. The test is described as follows: Activity at Kainate receptor in rat cortical slice assessed as antagonism of 5 uM kainic acid-induced response. In kind it is functional.
Test [2] is filed under the species Rattus norvegicus. The test is described as follows: Activity at AMPA receptor in rat cortical slice assessed as antagonism of 5 uM AMPA-induced response. In kind it is functional.
Test [3] relates to Mus musculus. The test is described as follows: Induction of sedation in DBA/2 mouse at 100 […], ip. In kind it is functional, organism-based.
Test [4] addresses Metabotropic glutamate receptor 1 (Rattus norvegicus) (UniProt P23385). The experiment in a line: Activity at rat mGluR1 expressed in CHO cells at 1 mM. The test is classed as cell-based. An outline of the steps: (§1)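 Rat mGluR1α, mGluR2, mGluR4a and mGluR5a each expressed in CHO cell lines. Compounds tested at 1 mM for both agonist and antagonist activity.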
For test [5], the target named is Glutamate NMDA receptor. The test is described as follows: Displacement of [3H]CGP-39653 from rat brain NMDA receptor. Summed up: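 Rat brain membranes prepared per Ransom and Stec with modifications. Binding with 2 nM [3H]CGP 39653, with bound radioactivity measured by scintillation counting. Racemates tested. Values are antilog of log mean of at least three experiments.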

Test [6] deals with Metabotropic glutamate receptor 2 (Rattus norvegicus) (UniProt P31421). The experiment in a line: Activity at rat mGluR2 expressed in CHO cells at 1 mM. The test is classed as cell-based. Summed up:
as §1

For test [7], the system named is Mus musculus. The experiment in a line: Anticonvulsant activity in ip dosed DBA/2 mouse assessed as inhibition of clonic seizures. In kind it is functional. To be noted: DBA/2, ip. Summed up: (§2)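 Male DBA/2 mice (6-12 g, 22-26 days old) dosed ip in 100 μL/10 g. Compounds dissolved in 0.1 mM NaOH and brought to pH 7.3-7.7 with phosphate buffer; vehicle water. 45 min after dosing, a 110 dB bell sounded for 60 s or until clonic seizure onset. Seizure scoring: wild running 1, clonus 2, tonic extension 3, respiratory arrest 4. ED50 reported in μmol/kg.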

The nature of test [8]: Displacement of [3H]AMPA from rat cortex AMPA receptor. Summed up:
(§3)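 Rat brain membranes prepared per Ransom and Stec with modifications. Radioligand binding with 5 nM [3H]AMPA, or 5 nM [3H]kainic acid in the absence of CaCl2. Bound radioactivity measured by scintillation counting. Racemates tested. Values are antilog of log mean of at least three experiments.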

The subject of test [9] is Mus musculus. The experiment in a line: Reduction of locomotor activity in DBA/2 mouse at 100 […], ip. The test is classed as functional, organism-based.
The target of test [10] is Metabotropic glutamate receptor 4 (Rattus norvegicus) (UniProt P31423). The experiment in a line: Activity at rat mGluR4a expressed in CHO cells at 1 mM. In kind it is cell-based. Summed up: as §1
Chain of Metabotropic glutamate receptor 4 (Rattus norvegicus) (P31423 whole entry): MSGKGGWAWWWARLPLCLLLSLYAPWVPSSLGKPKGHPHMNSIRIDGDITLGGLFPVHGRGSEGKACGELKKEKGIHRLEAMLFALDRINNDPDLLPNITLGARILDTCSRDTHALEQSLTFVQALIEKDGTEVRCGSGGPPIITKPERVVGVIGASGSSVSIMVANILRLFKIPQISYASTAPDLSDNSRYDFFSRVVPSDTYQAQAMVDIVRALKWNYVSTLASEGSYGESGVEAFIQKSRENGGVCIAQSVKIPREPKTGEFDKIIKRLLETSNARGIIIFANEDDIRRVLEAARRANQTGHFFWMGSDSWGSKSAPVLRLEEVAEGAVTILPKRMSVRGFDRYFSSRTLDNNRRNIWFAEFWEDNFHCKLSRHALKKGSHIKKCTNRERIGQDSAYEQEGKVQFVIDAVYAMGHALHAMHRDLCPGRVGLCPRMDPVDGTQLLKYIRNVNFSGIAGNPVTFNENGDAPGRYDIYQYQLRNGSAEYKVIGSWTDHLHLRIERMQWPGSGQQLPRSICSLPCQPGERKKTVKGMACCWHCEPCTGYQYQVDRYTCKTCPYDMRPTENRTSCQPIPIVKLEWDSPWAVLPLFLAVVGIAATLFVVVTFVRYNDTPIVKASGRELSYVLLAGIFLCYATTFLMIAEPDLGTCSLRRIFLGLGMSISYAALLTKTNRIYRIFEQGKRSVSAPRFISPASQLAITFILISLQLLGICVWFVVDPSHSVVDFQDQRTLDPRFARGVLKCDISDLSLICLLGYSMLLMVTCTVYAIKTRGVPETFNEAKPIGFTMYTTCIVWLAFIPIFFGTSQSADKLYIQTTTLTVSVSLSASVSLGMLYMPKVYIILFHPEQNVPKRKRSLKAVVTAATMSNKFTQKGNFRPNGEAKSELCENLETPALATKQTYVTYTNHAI
Test [11] in a line: Activity at NMDA receptor in rat corticle slice assessed as antagonism of 10 uM NMDA-induced response. The test is classed as functional. Summed up:
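Modified rat cortical wedge preparation; depolarizing responses induced by NMDA (10 μM) recorded and antagonism measured. Racemates tested. Values are antilog of the log mean of at least three individual experiments, with ±SEM on a logarithmic distribution.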

Test [12] deals with Mus musculus. The test is described as follows: Anticonvulsant activity in ip dosed DBA/2 mouse assessed as inhibition of tonic extension seizures. The test is classed as functional. To be noted: DBA/2, ip. Summed up:
as §2

Test [13] deals with Metabotropic glutamate receptor 5 (Rattus norvegicus) (UniProt P31424). The experiment in a line: Activity at rat mGluR5a expressed in CHO cells at 1 mM. The test is classed as cell-based. An outline of the steps:
as §1

Test [14] is described as follows: Displacement of [3H]kainic acid from rat brain kainate receptor. An outline of the steps:
as §3
A general note: Loss of bound radioactivity is the signal in a displacement assay; it reports binding, not function.

Test [15] addresses Glutamate NMDA receptor. The test is described as follows: Displacement of [3H]CPP from rat brain NMDA receptor.

Chain of Metabotropic glutamate receptor 5 (Rattus norvegicus) (P31424 21-1203 limits assumed): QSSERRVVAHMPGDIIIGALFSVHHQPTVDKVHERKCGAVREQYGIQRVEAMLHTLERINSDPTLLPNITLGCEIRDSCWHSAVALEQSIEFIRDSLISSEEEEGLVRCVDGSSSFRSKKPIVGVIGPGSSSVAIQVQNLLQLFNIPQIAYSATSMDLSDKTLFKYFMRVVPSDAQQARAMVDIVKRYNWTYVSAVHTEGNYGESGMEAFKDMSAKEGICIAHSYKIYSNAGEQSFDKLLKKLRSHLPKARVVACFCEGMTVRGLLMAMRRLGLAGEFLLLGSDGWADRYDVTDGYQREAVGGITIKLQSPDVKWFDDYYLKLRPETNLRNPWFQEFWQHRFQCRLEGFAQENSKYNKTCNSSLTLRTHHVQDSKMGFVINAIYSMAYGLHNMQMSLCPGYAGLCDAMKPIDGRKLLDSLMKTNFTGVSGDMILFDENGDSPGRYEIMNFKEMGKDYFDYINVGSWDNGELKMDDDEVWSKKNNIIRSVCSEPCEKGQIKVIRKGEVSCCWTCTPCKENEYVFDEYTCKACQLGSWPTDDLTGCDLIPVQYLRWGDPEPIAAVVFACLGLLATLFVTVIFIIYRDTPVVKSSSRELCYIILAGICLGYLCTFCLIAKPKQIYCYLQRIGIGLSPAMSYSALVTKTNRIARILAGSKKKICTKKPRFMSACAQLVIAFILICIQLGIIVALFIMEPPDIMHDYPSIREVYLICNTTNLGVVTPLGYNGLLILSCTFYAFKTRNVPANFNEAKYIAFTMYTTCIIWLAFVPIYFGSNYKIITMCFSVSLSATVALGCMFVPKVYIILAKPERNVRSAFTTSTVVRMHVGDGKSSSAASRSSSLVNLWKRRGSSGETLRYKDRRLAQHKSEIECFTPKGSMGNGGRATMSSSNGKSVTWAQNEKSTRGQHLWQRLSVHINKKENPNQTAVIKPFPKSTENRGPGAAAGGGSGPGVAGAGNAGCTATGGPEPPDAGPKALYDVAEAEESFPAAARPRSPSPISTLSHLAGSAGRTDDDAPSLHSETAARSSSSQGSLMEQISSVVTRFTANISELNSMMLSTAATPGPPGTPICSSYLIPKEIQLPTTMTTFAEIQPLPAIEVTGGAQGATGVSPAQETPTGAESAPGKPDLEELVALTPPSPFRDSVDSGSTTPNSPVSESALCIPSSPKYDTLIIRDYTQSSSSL
Chain of Metabotropic glutamate receptor 2 (Rattus norvegicus) (P31421 19-872 limits assumed): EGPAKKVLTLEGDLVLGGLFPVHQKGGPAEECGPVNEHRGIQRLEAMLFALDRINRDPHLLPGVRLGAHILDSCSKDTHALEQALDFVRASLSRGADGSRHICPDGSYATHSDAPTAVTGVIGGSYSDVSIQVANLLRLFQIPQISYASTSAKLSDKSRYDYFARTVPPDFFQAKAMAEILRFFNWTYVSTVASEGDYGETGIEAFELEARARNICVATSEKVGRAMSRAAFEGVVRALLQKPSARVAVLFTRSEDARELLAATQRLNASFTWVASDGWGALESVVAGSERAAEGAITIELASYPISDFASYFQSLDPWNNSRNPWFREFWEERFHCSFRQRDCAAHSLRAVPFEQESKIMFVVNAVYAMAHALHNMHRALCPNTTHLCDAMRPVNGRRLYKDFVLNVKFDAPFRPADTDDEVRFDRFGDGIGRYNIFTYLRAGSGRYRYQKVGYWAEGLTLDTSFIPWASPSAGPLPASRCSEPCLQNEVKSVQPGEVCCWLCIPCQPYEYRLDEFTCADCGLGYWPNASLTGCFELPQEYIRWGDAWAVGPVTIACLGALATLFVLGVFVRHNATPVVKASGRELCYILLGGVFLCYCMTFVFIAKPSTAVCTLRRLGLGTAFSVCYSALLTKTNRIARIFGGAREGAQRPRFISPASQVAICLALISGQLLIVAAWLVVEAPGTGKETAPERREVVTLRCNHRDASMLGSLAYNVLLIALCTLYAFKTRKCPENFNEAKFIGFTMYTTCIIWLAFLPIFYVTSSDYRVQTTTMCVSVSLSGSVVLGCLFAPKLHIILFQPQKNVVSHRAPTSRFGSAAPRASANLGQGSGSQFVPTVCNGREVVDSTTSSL
Chain of Metabotropic glutamate receptor 1 (Rattus norvegicus) (P23385 19-1199 limits assumed): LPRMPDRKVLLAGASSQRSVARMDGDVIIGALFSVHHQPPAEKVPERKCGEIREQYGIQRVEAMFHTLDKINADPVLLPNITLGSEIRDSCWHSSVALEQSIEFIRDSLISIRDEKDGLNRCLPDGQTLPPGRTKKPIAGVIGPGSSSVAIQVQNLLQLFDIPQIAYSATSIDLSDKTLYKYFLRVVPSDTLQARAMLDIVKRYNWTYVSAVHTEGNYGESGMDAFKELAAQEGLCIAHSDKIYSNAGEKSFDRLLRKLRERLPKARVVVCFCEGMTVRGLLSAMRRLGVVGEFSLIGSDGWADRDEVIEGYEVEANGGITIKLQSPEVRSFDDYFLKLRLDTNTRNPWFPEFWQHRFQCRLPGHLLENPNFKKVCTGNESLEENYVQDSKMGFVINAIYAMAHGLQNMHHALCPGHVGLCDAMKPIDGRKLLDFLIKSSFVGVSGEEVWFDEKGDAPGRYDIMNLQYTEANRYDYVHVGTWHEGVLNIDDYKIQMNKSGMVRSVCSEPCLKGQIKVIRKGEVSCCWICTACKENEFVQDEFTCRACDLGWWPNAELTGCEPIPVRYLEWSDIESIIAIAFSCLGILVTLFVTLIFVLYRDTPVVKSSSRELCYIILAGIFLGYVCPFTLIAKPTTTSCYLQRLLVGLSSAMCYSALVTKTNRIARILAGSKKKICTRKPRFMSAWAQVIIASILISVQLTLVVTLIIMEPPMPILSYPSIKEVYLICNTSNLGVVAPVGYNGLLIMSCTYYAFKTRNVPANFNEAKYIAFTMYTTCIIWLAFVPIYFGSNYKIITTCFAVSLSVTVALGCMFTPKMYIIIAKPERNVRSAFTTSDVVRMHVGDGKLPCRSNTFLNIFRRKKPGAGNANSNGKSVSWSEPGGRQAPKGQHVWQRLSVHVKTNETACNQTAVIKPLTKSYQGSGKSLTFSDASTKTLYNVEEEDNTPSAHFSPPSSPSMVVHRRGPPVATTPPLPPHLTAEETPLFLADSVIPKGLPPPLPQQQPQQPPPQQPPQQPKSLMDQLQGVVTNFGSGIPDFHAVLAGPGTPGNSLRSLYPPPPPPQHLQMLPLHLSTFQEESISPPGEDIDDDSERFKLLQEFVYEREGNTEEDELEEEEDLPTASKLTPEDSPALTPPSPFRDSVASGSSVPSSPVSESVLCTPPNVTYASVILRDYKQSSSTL

With `N[C@@H](C[C@@H]1CC(C(=O)O)=NO1)C(=O)O` (relative stereo), the result in test [1], in [2], in test [4], in [6], in test [10] and in test [13] was inactive. Moreover, the outcome in [3] and in [9] was Active. The compound also showed a pKi in test [5] of 6.68. Besides, the ED50 is 17.9 µmol/kg in test [7] and 13.9 µmol/kg in test [12]. Besides, the pIC50 in test [8] was under 4.00; in test [11], 4.85; in [14], under 4.00.

Consider `O=C1NC(=O)C(c2ccccc2)(c2ccccc2)N1` [PHENYTOIN], for which the ED50 is 9.1 µmol/kg in test [7] and 7.3 µmol/kg in [12].

For `N[C@@]1(C(=O)O)C[C@@H]2ON=C(C(=O)O)[C@@H]2C1` (racemic), the pKi in test [5] is 6.43. For the same compound, the ED50 in test [7] stood at 28 µmol/kg; in test [12] it was 22 µmol/kg. Further, the negative logarithm of the IC50 (pIC50) in [8] and in [14] was under 4.00 each time.

For `N[C@H](C[C@@H]1CC(C(=O)O)=NO1)C(=O)O` (relative stereo), the result in test [4], in test [6], in test [10] and in test [13] was inactive. Moreover, in test [5], the pKi is 6.02. Further, the ED50 in test [7] came to 29.9 µmol/kg; in test [12], 19.7 µmol/kg. Further, the negative-log IC50 (pIC50) in [8] and in test [14] was under 4.00 throughout.

Take `CC1(C)ON=C(C(=O)O)[C@H]1C[C@H](N)C(=O)O` (relative stereo): the outcome in test [4], in [6], in [10] and in test [13] was inactive. The same compound had a pKi in test [5] of 4.10. The pIC50 in [8] was 4.92; in test [14], under 4.00.

On to `CC1(C)ON=C(C(=O)O)[C@H]1C[C@@H](N)C(=O)O` (relative stereo), for which the result in [4], in test [6], in [10] and in test [13] was inactive. The compound further had a pKi in test [5] of under 4.00. Moreover, the pIC50 in [8] and in test [14] was under 4.00 each time.

For the compound `O=C(O)C1CN(C/C=C/P(=O)(O)O)CCN1` (single isomer, unassigned; (-)), the pKi in [15] was 7.40. Further, the values for the ED50 in [7] and in [12] were 3.5 µmol/kg and 1.3 µmol/kg, respectively.

Usually pKi stands for the negative decadic logarithm of the Ki, by convention in mol/L. Lower therefore signals a large Ki. For orientation: ED50 means the dose that gives a 50% effect, or the effect in half of the subjects. In general, pIC50 refers to the IC50 on a negative log10 scale, so that one unit is a factor of ten.
